mABHD4 FP: ABHD4 inhibitors, primary screen, biochemical, fluorescence polarization, mouse. hit rate 0.54% among 370,000. inhibition, % at 8.92 µM. (Lyso)-N-acylphosphatidylethanolamine lipase (Mus musculus), Q8VD66. purified mABHD4, FP-Rh probe fluorescence polarization;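 active means inhibition exceeding the mean over every tested compound plus 3 SD, cut at about 30% in these data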;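 further: 0% = plate median of compound wells and 100% = S159A mutant with DMSO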
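Test system: mABHD4 protein; Read-out basis: % inhibition; Incubation: 45 min + 60 min at 25 °C; Repeats: single replicate; Technique: fluorescence polarization with parallel and perpendicular emission, 525/598 nm; Compound: 8.92 µM, single dose; Benchmarks: full inhibition S159A mutant plus DMSO, zero as sample-well median.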
Tn6 DDE FP: inhibitors of Tn6 peptide binding to fibrin DD(E), primary screen, biochemical, fluorescence polarization, human fibrin, Tn6 probe; Fibrinogen beta chain (Homo sapiens), P02675; Fibrin DD(E) TRITC-Tn6 fluorescence polarization displacement; inhibition, % at 8.3 µM; hit rate 0.21% among 370,000; AID 720509, 2013;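 active means inhibition above a per-campaign cutoff: mean of compounds within control limits plus 3 SD, cut at about 15% in these data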;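 further: 0% = median of all compound wells on the plate and 100% = blocking peptide control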
HTRA1 inh: HTRA1 serine protease inhibitors, primary screen, biochemical, fluorescence polarization, HTS; recombinant HTRA1, FP-rhodamine activity-based probe; inhibition, % at 5.96 µM; hit rate 0.5% among 340,000; AID 504803, 2011; in the data active means inhibition above about 36%;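 further: 0% = enzyme with DMSO and 100% = wells lacking enzyme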
Target sequence (Q92743 whole entry, looked up): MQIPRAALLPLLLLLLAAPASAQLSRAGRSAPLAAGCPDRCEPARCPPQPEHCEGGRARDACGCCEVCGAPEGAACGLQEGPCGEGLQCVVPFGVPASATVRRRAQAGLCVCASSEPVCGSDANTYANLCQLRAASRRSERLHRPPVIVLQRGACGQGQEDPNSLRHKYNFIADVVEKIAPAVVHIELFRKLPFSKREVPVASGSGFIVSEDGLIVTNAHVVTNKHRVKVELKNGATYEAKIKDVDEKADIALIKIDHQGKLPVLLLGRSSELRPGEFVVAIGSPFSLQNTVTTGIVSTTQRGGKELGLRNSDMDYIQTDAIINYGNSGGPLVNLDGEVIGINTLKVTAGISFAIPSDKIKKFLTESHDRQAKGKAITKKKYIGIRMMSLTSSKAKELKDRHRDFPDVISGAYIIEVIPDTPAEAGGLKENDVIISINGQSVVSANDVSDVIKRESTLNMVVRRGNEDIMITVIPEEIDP
SIAE inh: human SIAE inhibitors, primary screen, biochemical, fluorescence polarization, FP-Rh probe, 1536-well HTS; Sialate O-acetylesterase (Homo sapiens), Q9HAT2; SIAE FP-Rh probe binding; inhibition, % at 9.66 µM; hit rate 0.69% among 370,000; AID 1053197, 2014;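 active means inhibition above a cutoff: mean of compounds within the control limits plus 3 SD of those, cut at about 17% in these data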;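 further: 0% = plate median of compound wells and 100% = probe without SIAE protein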
TCR-CD3 inh: inhibitors of human TCR-CD3 interaction, primary screen, biochemical, fluorescence, TAMRA-labeled TCR probe; T-cell receptor (TCR); inhibition, % at 9.4 µM; hit rate 0.37% among 360,000; in the data active means inhibition above about 19%;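 further: recombinant mutant TCR 2C K166C tagged with TAMRA read by polarization; 0% = receptor in buffer alone and 100% = receptor with positive control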
DDE Tn7 FP inh: inhibitors of Tn7 peptide binding to fibrin DD(E), primary screen, biochemical, fluorescence polarization, human fibrin, Tn7 probe; AID 720508, 2013; Fibrinogen beta chain (Homo sapiens), P02675; FP displacement of FITC-Tn7 peptide from fibrin DD(E); 0% = median of compound wells per plate; inhibition, % at 8.3 µM; hit rate 0.13% among 370,000;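 active means inhibition above the mean of compounds falling within the control limits plus 3 SD of them, cut at about 14% in these data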;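 further: 0% = plate median of compound wells and 100% = 10 µM Aha-Tn7 peptide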
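System: human fibrin DD(E); quantity: Fibrin-DD(E) at 2 µM final; also added: fluorescent Tn7 probe at 0.1 µM; compound dosing: single nominal test concentration of 8.3 µM per compound; schedule: 10 min preincubation, 3 h with tracer, room temperature; detection: fluorescence polarization of the labelled Tn7 tracer; repeats: one replicate per compound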
SIAE confirm: human SIAE inhibitors, retest, confirmation, biochemical, fluorescence polarization, FP-Rh probe, triplicate. inhibition, % at 9.66 µM. shares compounds with SIAE inh. SIAE FP-Rh activity-based probe. hit rate 13% among 2,300;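 active means mean inhibition of the replicates above the hit cutoff set in the primary screen, cut at about 17% in these data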;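 further: 0% = SIAE with DMSO and probe and 100% = probe without SIAE; inhibitors lower polarization as more probe stays unbound to SIAE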
The depositor's hits bear a star; . = no result given; ! = repeats disagree. A selection: hits, their analogues and other compounds. The true share with any hit is near 1.8%.

SMILES	mABHD4 FP	Tn6 DDE FP	HTRA1 inh	SIAE inh	TCR-CD3 inh	DDE Tn7 FP inh	SIAE confirm
C=c1[nH]cc(C(C)c2c(C)n(C)c3ccccc23)/c1=C/C (configuration not stated)	6	8	.	1	.	7	.
C=CS(=O)(=O)N(Cc1ccc(F)cc1)C(=C)C(=O)OC	-4	8	.	0	.	11	.
O=C(N/N=C/c1cccc(O)c1)c1cc(-c2ccccc2)nc2ccccc12	-56	6	-55	-34	-2	0	.
O=S(=O)(CC1NCc2ccccc21)NCc1ccc(F)cc1 (configuration not stated)	-2	8	.	-14	.	2	.
CC(=O)N1CCC(=NNC(=O)CSc2cc(C)c(Br)cc2C)CC1	3	2	3	0	1	-3	.
O=C(Nc1ccccc1)c1cn2ccccc2n1	-3	0	-6	18*	12	1	0
Nc1ncnc2c1ncn2[C@@H]1O[C@H](C(=O)N[C@@H](CO)Cc2ccccc2)[C@@H](O)[C@H]1O	6	2	.	25*	0	1	25*
COc1ccc(CCNC(=O)COC(=O)c2ccc(Br)o2)cc1OC	-2	9	3	-1	7	7	.
CCC(CO)Oc1cc(NCc2ccc(Cl)cc2Cl)c2ncn(C(C)C)c2c1 (configuration not stated)	28	-11	9	19*	-1	2	8
COc1cccc(NC(=S)Nc2cc(C(=O)O)ccc2N2CC3CC(C2)c2cccc(=O)n2C3)c1 (configuration not stated)	6	-10	3	18*	-3	-2	3
CCOC(=O)C(NC(=O)CC)(N1CCc2ccccc2C1)C(F)(F)F (configuration not stated)	5	12	0	20*	-3	6	3
Clc1ccc(/C=N/Nc2ncnc3ccccc23)cc1Cl	-2	-1	2	27*	3	-4	-23
COc1ccc(N2CCN(C(=O)CN3CCN(c4nc(-c5ccc(F)cc5)cs4)CC3)CC2)cc1	-1	7	5	28*	5	4	6
Cn1cccc1C(=O)N1CCN(S(=O)(=O)c2ccc(C(C)(C)C)cc2)CC1	3	-8	.	0	.	5	.
CCc1nc2sc3c(c2c(=O)o1)CCCC3	5	3	6	20*	-2	1	9
CCOc1ccc(-n2c(SCC(=O)Nc3ccc(S(=O)(=O)Nc4nccs4)cc3)nnc2-c2ccncc2)cc1	-33	-1	.	-24	.	2	.
CCn1c(CCNC(=O)c2ccc(Cl)cc2)n[nH]c1=S	2	4	1	22*	-2	-4	-2
Cc1ccc(CN2C(=O)C(C)Oc3ccc(C)cc32)cc1 (configuration not stated)	-5	0	.	2	-4	0	.
COC(=O)[C@]12C[C@H](CC(=O)NCCC(C)C)C(=O)N(CCc3ccc(OC)c(OC)c3)C1=C[C@H](C(C)C)O[C@@H]2C1CC1	-1	4	.	4	.	0	.
COc1ccccc1CN1CCNC(=O)C1CC(=O)NCCCn1cccn1 (configuration not stated)	4	2	-5	40*	4	-1	8
O=C(CN1CCCC1)NC(c1ccccc1)c1ccccc1	12	-5	-6	16	7	-3	.
O=C1CCCN1c1ccc(S(=O)(=O)N2CCC(c3ccccc3)CC2)cc1	-4	-2	-1	22*	-4	6	-2
COCCN(CC(=O)Nc1cccc(C)c1C)C(=O)c1oc2c(Cl)cccc2c1C	-8	1	-18	28*	1	-3	-4
Cc1cccc(NC(=O)CSc2nnc(SCc3ccc(Cl)cc3)s2)c1	-24	1	.	-46	.	5	.
COc1ccc(NC(=O)CN(C)C(=O)CCSc2ccc(F)cc2)cc1	-4	-5	-2	19*	-1	2	1
CC1CCCN(C2=C(NS(=O)(=O)c3ccc(Br)cc3)C(=O)c3ccccc3C2=O)C1 (configuration not stated)	1	4	5	14	-7	4	.
CC(=O)Nc1nc2ncccn2c1-c1ccc(C)cc1	1	-2	.	-4	.	-2	.
Cc1cc(NC(=O)COc2cc(F)cc(F)c2)n(-c2ccccc2)n1	-5	-6	.	6	.	9	.

Source: PubChem
